Data reported in ChEMBL document CHEMBL1135727, “Selective antagonists at group I metabotropic glutamate receptors: synthesis and molecular pharmacology of 4-aryl-3-isoxazolol amino acids” (J Med Chem, 2002).

Experiments:
[1] = biological target: Glutamate receptor ionotropic, kainate 1 (Rattus norvegicus, UniProt P22756); test: Concentration which causes 50% reduction in receptor binding affinity against Ionotropic glutamate receptor ionotropic kainate using [3H]-kainic acid
[2] = biological target: Metabotropic glutamate receptor 5 (Rattus norvegicus, UniProt P31424); test: The compound was tested for the receptor binding affinity at Metabotropic glutamate receptor 5 using established second messenger assay systems.
Sequence of Metabotropic glutamate receptor 5 (P31424 whole entry): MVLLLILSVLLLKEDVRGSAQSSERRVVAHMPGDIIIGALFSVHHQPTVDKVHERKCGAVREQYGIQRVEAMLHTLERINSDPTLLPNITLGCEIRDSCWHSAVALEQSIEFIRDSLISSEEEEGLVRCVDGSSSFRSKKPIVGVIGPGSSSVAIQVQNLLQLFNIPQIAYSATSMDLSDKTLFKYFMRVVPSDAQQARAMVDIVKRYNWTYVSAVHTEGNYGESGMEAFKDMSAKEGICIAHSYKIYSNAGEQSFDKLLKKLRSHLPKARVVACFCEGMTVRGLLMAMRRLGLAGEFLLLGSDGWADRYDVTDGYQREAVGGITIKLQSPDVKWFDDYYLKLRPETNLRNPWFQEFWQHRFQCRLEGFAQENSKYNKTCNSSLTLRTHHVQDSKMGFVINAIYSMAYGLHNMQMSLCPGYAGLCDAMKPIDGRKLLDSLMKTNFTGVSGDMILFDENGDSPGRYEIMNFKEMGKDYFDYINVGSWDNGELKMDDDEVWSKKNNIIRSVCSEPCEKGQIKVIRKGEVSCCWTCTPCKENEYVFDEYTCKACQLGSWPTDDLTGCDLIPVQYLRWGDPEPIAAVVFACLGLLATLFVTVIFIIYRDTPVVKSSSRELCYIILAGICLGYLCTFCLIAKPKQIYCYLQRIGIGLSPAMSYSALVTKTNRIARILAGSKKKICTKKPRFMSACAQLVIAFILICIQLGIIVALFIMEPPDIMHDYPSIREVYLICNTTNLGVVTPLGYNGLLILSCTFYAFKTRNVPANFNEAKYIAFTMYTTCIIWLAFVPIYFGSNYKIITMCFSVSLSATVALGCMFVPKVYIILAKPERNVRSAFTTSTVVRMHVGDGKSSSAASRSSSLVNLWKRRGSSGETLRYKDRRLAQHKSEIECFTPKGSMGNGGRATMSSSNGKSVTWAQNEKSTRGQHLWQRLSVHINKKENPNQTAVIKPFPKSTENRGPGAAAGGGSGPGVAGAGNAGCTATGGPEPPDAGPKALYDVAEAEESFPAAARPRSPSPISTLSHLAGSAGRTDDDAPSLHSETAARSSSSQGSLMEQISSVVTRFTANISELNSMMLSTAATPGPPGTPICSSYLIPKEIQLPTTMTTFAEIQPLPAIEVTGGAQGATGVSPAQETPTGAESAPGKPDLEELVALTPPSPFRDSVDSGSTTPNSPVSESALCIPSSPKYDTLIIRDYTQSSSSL
Method in brief: (§1)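 Receptors were expressed in CHO cells: mGluR1α, mGluR2, mGluR4a and mGluR5a. Functional read-outs were PI hydrolysis (1.8 × 10^6 cells seeded 2 days before) or cyclic AMP formation (1.0 × 10^6 cells seeded 2 days before). Agonist and antagonist activity was tested at 1 mM unless stated otherwise. Ki was derived from IC50 via the Cheng–Prusoff equation.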

[3] = biological target: Metabotropic glutamate receptor 2 (Rattus norvegicus, UniProt P31421); test: The compound was tested for the receptor binding affinity at Metabotropic glutamate receptor 2 using established second messenger assay systems.; method in brief: as §1
Sequence of Metabotropic glutamate receptor 2 (P31421 whole entry): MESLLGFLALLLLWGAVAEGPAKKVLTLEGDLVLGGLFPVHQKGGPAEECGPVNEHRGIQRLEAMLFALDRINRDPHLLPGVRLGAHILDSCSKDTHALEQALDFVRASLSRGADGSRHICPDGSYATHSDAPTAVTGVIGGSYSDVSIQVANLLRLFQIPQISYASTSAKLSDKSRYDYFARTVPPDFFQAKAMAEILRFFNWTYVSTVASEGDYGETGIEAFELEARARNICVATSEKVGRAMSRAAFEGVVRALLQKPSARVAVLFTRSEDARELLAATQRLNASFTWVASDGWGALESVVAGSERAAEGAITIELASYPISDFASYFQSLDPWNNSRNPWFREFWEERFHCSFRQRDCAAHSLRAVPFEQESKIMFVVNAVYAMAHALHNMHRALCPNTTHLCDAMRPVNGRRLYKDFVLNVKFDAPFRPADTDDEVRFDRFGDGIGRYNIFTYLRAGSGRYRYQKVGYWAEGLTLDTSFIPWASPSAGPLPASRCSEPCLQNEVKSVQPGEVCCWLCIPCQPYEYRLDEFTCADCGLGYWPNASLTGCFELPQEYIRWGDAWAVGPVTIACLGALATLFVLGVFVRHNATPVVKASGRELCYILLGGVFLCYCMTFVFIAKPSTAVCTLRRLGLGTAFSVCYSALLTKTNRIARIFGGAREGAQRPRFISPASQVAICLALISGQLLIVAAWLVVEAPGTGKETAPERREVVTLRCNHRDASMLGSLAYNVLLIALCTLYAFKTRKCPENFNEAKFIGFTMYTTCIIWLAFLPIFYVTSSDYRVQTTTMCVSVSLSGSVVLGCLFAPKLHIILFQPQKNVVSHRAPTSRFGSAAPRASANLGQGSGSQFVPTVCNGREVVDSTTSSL

[4] = biological target: Metabotropic glutamate receptor 4 (Rattus norvegicus, UniProt P31423); test: The compound was tested for the receptor binding affinity at Metabotropic glutamate receptor 4 using established second messenger assay systems.; method in brief: as §1
[5] = biological target: Metabotropic glutamate receptor 1 (Rattus norvegicus, UniProt P23385); test: The compound was tested for the receptor binding affinity at Metabotropic glutamate receptor 1 using established second messenger assay systems.; method in brief: as §1
Sequence of Metabotropic glutamate receptor 1 (P23385 whole entry): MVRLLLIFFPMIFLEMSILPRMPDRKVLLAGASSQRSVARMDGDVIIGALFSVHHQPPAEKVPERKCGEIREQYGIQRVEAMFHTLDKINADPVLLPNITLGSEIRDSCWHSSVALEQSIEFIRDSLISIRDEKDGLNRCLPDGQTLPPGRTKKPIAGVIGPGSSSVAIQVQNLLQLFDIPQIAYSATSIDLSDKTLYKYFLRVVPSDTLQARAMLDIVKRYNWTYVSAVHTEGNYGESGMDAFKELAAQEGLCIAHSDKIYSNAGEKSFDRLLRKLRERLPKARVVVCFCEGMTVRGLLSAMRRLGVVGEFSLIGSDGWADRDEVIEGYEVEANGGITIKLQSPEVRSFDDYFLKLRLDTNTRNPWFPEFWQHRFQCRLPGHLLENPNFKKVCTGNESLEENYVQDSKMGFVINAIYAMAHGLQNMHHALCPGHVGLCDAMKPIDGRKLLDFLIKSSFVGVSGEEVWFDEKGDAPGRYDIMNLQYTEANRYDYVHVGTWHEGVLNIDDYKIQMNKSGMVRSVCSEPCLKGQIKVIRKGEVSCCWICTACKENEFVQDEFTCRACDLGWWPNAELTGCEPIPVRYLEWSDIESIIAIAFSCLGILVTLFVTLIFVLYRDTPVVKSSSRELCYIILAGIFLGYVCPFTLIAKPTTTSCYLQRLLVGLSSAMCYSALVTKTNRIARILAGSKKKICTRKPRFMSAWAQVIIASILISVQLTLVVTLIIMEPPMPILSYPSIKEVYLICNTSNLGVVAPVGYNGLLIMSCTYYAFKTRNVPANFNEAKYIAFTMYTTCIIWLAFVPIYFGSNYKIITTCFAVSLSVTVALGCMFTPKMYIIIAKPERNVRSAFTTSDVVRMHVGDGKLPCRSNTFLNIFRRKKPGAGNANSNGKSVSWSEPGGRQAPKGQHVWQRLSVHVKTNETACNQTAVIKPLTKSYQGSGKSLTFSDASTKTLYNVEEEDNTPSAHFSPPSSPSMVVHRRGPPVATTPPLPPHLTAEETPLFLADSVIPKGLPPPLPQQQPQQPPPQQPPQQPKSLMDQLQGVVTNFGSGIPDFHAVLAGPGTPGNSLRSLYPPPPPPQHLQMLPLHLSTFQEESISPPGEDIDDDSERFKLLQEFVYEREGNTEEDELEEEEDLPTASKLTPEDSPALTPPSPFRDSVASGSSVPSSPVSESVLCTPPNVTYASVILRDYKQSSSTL

Glutamate NMDA receptor = test: Concentration which causes 50% reduction in receptor binding affinity against N-methyl-D-aspartate glutamate receptor (NMDA) using [3H]CPP; type: protein-complex assay
Rattus norvegicus [6] = species on record: Rattus norvegicus; test: Electropharmacology measured as antagonist effects in the rat cortical wedge model; type: functional
[7] = biological target: T1, Glutamate receptor ionotropic, AMPA (Rattus norvegicus, UniProt P19490+P19491+P19492+P19493); test: Concentration which causes 50% reduction in receptor binding affinity against Ionotropic glutamate receptor AMPA using [3H]AMPA
[8] = biological target: T1, Glutamate receptor ionotropic, AMPA; test: Concentration which causes 50% reduction in receptor binding affinity against Ionotropic glutamate receptor AMPA using [3H]AMPA; type: protein-complex assay
Rattus norvegicus [9] = species on record: Rattus norvegicus; test: Electropharmacology measured as agonist effects in the rat cortical wedge model; type: functional

Sequence of Glutamate receptor ionotropic, kainate 1 (P22756 whole entry): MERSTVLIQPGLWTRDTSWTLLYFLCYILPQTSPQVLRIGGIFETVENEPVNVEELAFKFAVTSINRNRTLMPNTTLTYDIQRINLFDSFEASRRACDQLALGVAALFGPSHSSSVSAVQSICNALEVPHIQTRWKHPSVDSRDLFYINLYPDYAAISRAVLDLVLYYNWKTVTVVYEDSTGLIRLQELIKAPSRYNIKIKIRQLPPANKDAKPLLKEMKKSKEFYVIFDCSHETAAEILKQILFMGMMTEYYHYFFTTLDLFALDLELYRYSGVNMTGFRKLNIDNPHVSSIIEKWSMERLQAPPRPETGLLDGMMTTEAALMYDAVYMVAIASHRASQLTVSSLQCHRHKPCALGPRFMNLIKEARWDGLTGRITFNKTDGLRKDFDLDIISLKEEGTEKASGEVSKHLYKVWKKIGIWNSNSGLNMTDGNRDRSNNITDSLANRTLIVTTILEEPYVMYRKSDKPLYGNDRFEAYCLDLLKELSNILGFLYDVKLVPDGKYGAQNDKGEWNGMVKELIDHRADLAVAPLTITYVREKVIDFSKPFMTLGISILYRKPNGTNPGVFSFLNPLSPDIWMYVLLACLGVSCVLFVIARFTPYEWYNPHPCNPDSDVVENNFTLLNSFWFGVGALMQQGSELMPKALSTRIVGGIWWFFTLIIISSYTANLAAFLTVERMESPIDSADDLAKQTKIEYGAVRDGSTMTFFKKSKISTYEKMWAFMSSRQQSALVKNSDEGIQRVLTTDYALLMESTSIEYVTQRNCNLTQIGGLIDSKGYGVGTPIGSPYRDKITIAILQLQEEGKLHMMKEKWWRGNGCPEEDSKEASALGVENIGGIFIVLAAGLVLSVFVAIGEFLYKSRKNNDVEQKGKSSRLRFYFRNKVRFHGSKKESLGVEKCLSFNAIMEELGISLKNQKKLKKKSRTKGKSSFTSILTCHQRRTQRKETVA

| Structure (SMILES) | IC50 [1] | Ki [2] | Ki [3] | Ki [4] | Ki [5] | IC50 (Glutamate NMDA receptor) | IC50 (Rattus norvegicus [6]) | IC50 [7] | IC50 [8] | EC50 (Rattus norvegicus [9]) |
| --- | --- | --- | --- | --- | --- | --- | --- | --- | --- | --- |
| N[C@@H](Cc1onc(O)c1-c1ccc(O)cc1)C(=O)O | > 100 µM | 65 µM | > 1000 µM | > 1000 µM | 71 µM | 20 µM | ~1000 µM |  | > 100 µM |  |
| N[C@@H](Cc1o[nH]c(=O)c1CCc1ccccc1)C(=O)O | > 100 µM | 70 µM | > 1000 µM | > 1000 µM | 92 µM | > 100 µM | > 1000 µM |  | > 100 µM |  |
| N[C@@H](Cc1onc(O)c1-c1cccc(O)c1)C(=O)O | > 100 µM |  | > 1000 µM | > 1000 µM | 226 µM | 42 µM |  |  | 62 µM | 990 µM |
| N[C@@H](Cc1onc(O)c1-c1ccccc1O)C(=O)O | > 100 µM | 45 µM | > 1000 µM | > 1000 µM | 125 µM | > 100 µM |  |  | > 100 µM | > 1000 µM |
| N[C@@H](Cc1cc(=O)[nH]o1)C(=O)O | > 100 µM | 490 µM | > 1000 µM | > 1000 µM | 250 µM | > 100 µM |  |  |  |  |
| N[C@@H](Cc1onc(O)c1-c1ccccc1)C(=O)O | > 100 µM |  | > 1000 µM | > 1000 µM | 160 µM | > 100 µM |  |  | > 100 µM | 590 µM |

Next, values leading:

| IC50 [1] | Ki [2] | Ki [3] | Ki [4] | Ki [5] | IC50 (Glutamate NMDA receptor) | IC50 (Rattus norvegicus [6]) | IC50 [7] | IC50 [8] | EC50 (Rattus norvegicus [9]) | Structure (SMILES) |
| --- | --- | --- | --- | --- | --- | --- | --- | --- | --- | --- |
| > 100 µM | 62 µM | > 1000 µM | > 1000 µM | 119 µM | > 100 µM | ~1000 µM | > 100 µM |  |  | N[C@@H](Cc1o[nH]c(=O)c1-c1cccc2ccccc12)C(=O)O |
| > 100 µM | 224 µM | > 1000 µM | > 1000 µM | 396 µM | > 100 µM |  |  | 1.3 µM | 23 µM | N[C@@H](Cc1o[nH]c(=O)c1-c1ccccn1)C(=O)O |
| > 100 µM | 53 µM | > 1000 µM | > 1000 µM | 249 µM | 14 µM | 715 µM |  | > 100 µM |  | N[C@@H](Cc1onc(O)c1-c1ccc2ccccc2c1)C(=O)O |
